For series [1], the system named is PCNA replication foci in HCT116 cells. Kind of series: Co-localization with PCNA in replication foci in HCT116 cells. The following applies: HCT116 cell line (hMLH1 deficient); Fig. S5. It is filed as cell-based.
The subject of series [2] is PCNA replication foci in NIH3T3 cells. It is filed as cell-based, murine. To be noted: for foci formation and co-localization with PCNA during S-phase: 24–48 h. The method, boiled down:
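Murine NIH3T3 cells were kept in DMEM with 10% FBS and penicillin/streptomycin at 37 °C, 10% CO₂. Cells (2*10⁵ per glass-bottom dish) were seeded 24 h before ExGen500 co-transfection with 3 μg total plasmid (CFP-PCNA plus YFP fusion). Confocal imaging at 24–48 h. Co-transfected cells were counted and binned by pattern, e.g. "no foci" (diffuse CFP-PCNA, diffuse nuclear YFP).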

The target of the next series is PCNA (Homo sapiens, UniProt P12004). Kind of series: Isothermal titration calorimetry of hEXO1 peptides with purified PCNA. It is filed as binding. To be noted: ITC, 30 °C, pH 7.5; 18 μM PCNA, 200 μM p22; no dilution effects in pure buffer. A general note: Isothermal titration calorimetry measures the heat released or taken up as one component is titrated into another.

The test system of another series is hEXO1. To be noted: hEXO1-hMLH1 interaction, ref [15], cited from earlier work.
Setting [3] is: NIH3T3 cells co-transfected with CFP-PCNA.

Data on four molecules can be found in paper PMC4586255 (DNA repair, 2010).

Residues, ends and D or L forms follow the SMILES beside them.

PCNA, sequence (P12004 whole entry): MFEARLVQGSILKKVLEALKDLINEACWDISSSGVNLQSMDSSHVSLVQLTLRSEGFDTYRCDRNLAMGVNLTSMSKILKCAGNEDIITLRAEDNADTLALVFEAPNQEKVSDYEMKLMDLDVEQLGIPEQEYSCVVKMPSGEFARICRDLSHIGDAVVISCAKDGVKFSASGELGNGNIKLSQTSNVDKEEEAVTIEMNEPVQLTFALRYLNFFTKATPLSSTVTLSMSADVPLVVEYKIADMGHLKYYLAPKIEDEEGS

With human exonuclease 1 [YFP-hEXO1], in series [1], the “co-localization with PCNA in replication foci” value is “co-localize with PCNA in replication foci in the HCT116 cell line”. For the same molecule, the “Small foci (CFP-PCNA)” value in series [2] (CFP channel (CFP-PCNA) in cells co-expressing the hEXO1 protein, early S-phase foci, 50 co-transfected cells) came out at 28%. The “Large foci (CFP-PCNA)” value in series [2] (CFP channel (CFP-PCNA) in cells co-expressing the hEXO1 protein, late S-phase foci, 50 co-transfected cells) came to 12%. Further, in series [2] (CFP channel (CFP-PCNA) in cells co-expressing the hEXO1 protein, mid S-phase foci, 50 co-transfected cells), the “Mid Foci (CFP-PCNA)” value worked out at 14%. For the same molecule, in series [2] (setting [3]), the “cells showing diffuse nuclear staining” value was 40%; the “foci formation and co-localization with PCNA during S-phase” value was “co-localize in discrete nuclear foci”. In addition, the sub-cellular localization entry in series [2] (NIH3T3 cells, confocal imaging) is listed as “only rarely observed in the cytoplasm”.

For the molecule `CC[C@H](C)[C@H](NC(=O)[C@H](CCC(N)=O)NC(=O)[C@H](CC(C)C)NC(=O)CNC(=O)[C@@H]1CCCN1C(=O)[C@H](CCCCN)NC(=O)[C@@H](N)CC(N)=O)C(=O)N[C@@H](CCCCN)C(=O)N[C@@H](CC(C)C)C(=O)N[C@@H](CC(N)=O)C(=O)N[C@@H](CCC(=O)O)C(=O)N[C@@H](CC(C)C)C(=O)N[C@@H](Cc1c[nH]c2ccccc12)C(=O)N[C@@H](CCCCN)C(=O)N[C@@H](CC(N)=O)C(=O)N[C@@H](Cc1ccccc1)C(=O)NCC(=O)N[C@@H](Cc1ccccc1)C(=O)N[C@@H](CCCCN)C(=O)N[C@@H](CCCCN)C(=O)N[C@@H](CC(=O)O)C(=O)N[C@@H](CO)C(=O)O` [hEXO1 p22] (H-NKPGLQIKLNELWKNFGFKKDS-OH; N-terminus and C-terminus assumed), the “heat exchange of binding reaction with PCNA” value at PCNA is recorded as “exothermic heat exchange”.

Take hEXO1-hMLH1: hEXO1-hMLH1 complex: the “exonuclease activity on heteroduplex substrate” value in the series with hEXO1 (heteroduplex substrate) is listed as “inhibits exonuclease activity on a heteroduplex substrate”. For the same molecule, the “exonuclease activity on homoduplex substrate” value with hEXO1 (homoduplex substrate) is given as “did not inhibit exonuclease activity on a homoduplex substrate”.

Turning to “hMSH6: fusion protein, CFP or YFP tagged MMR protein”, the “foci formation and co-localization with PCNA during S-phase” value in series [2] (setting [3]) is listed as “form PCNA co-localizing foci throughout S-phase”.
